Laboratory results taken from ChEMBL document CHEMBL4130485, “Inhibitors of Yellow Fever Virus replication based on 1,3,5-triphenyl-4,5-dihydropyrazole scaffold: Design, synthesis and antiviral evaluation” (Eur J Med Chem, 2017).
The source made the active and inactive calls. No cut-off for these calls is given here.

Key:
[1] = Cytotoxicity against bovine MDBK cells assessed as decrease in cell viability after 72 hrs by MTT assay; format: cell-based, Bos taurus; conditions: cattle
Summary of the method: (§1)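 Uninfected MDBK (6×10^5 cells/mL, 10% horse serum) or BHK (1×10^6 cells/mL, 10% FBS) cells in MEM-Earle with serial compound dilutions at 37 °C, 5% CO2, run in parallel with the antiviral assays. Viability read by MTT after 72 h. CC50 by linear regression; mean of three determinations.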

[2] = tested on: Bovine viral diarrhea virus 1; assay: Antiviral activity against Bovine viral diarrhea virus NADL ATCC VR 534 infected in bovine MDBK cells assessed as protection against virus-induced cytopathic effect after 3 to 4 days by MTT assay; format: functional, organism-based, Bovine viral diarrhea virus 1-NADL; conditions: Bovine viral diarrhea virus isolates and strains, ATCC VR 534, MDBK
Summary of the method: (§2)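 BHK-21 cells (MDBK for BVDV) seeded at 5×10^4 (BHK) or 3×10^4 (MDBK) cells/well and grown overnight to confluence. Infected at m.o.i. 0.01 in maintenance MEM-Earle with 0.5% inactivated FBS. Serial compound dilutions added 2 h later (final 100, 20, 4, 0.8 µM; DMSO ≤0.1%). Viability read by MTT after 3–4 days at 37 °C. EC50 obtained by linear regression against untreated controls; mean of three determinations.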

[3] = tested on: Vesicular stomatitis Indiana virus; assay: Antiviral activity against Vesicular stomatitis virus Indiana ATCC VR 158 infected in African green monkey Vero 76 cells assessed as protection against virus-induced cytopathic effect after 2 days by crystal violet staining-based plaque reduction assay; format: functional, organism-based; conditions: ATCC VR 158, Vero 76, 48 h
Yellow fever virus [4] = assay: Potency index, ratio of azauridine EC50 to compound EC50 for Yellow fever virus 17D vaccine (Stamaril Pasteur J07B01); format: functional
Human alphaherpesvirus 1 = assay: Antiviral activity against Human herpesvirus 1 KOS ATCC VR 1493 infected in African green monkey Vero 76 cells assessed as protection against virus-induced cytopathic effect after 3 days by crystal violet staining-based plaque reduction assay; format: functional, organism-based; conditions: Human alphaherpesvirus 1, KOS, Vero 76, 72 h
[5] = Selectivity index, ratio of CC50 for golden hamster BHK21 cells to EC50 for Yellow fever virus 17D; format: toxicity; conditions: read-out: Ratio CC50/EC50
Summary of the method: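 Selectivity index calculated as BHK-21 CC50 divided by YFV EC50, both from MTT assays.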

Yellow fever virus [6] = assay: (§3) Antiviral activity against Yellow fever virus 17D vaccine (Stamaril Pasteur J07B01) infected in golden hamster BHK21 cells assessed as protection against virus-induced cytopathic effect after 3 to 4 days by MTT assay; format: functional, organism-based; conditions: BHK-21; summary of the method: as §2
Enterovirus C = assay: Antiviral activity against Enterovirus C Sabin […] infected in African green monkey Vero 76 cells assessed as protection against virus-induced cytopathic effect after 2 days by crystal violet staining-based plaque reduction assay; format: functional, organism-based; conditions: Vero 76, 48 h
[7] = tested on: Human immunodeficiency virus 1; assay: Antiviral activity against HIV1 3B infected in human MT4 cells assessed as protection against virus-induced cytopathic effect after 4 days by MTT assay; format: functional, organism-based; conditions: Human immunodeficiency virus 1, 3B, MT4, 96 h
Summary of the method: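 MT-4 cells (1×10^4/well) in RPMI with serial compound dilutions, infected with 100 CCID50 HIV-1 (m.o.i. 0.01). Viability read by MTT after 4 days at 37 °C. EC50 for 50% protection from cytopathicity obtained by linear regression versus untreated controls; mean of three determinations.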

[8] = Antiviral activity against Human enterovirus B Faulkner ATCC VR 185 infected in African green monkey Vero 76 cells assessed as protection against virus-induced cytopathic effect after 3 days by crystal violet staining-based plaque reduction assay; format: functional, cell-based; conditions: Faulkner ATCC VR 185, Vero 76, 72 h
Vaccinia virus = assay: Antiviral activity against Vaccinia virus Lister ATCC VR 1549 infected in African green monkey Vero 76 cells assessed as protection against virus-induced cytopathic effect after 3 days by crystal violet staining-based plaque reduction assay; format: functional, organism-based; conditions: Orthopoxvirus vaccinia, ATCC VR 1549, Vero 76, 72 h
[9] = Cytotoxicity against African green monkey Vero 76 cells assessed as decrease in cell viability after 48 to 96 hrs by MTT assay; format: cell-based; conditions: chlorocebus sabaeus
Summary of the method: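 Vero 76 cells seeded at 5×10^5 cells/mL in D-MEM with 10% FBS and incubated with serial compound dilutions at 37 °C, 5% CO2. Viability read by MTT after 48–96 h. CC50 by linear regression versus untreated controls.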

West Nile virus = assay: Antiviral activity against West Nile virus clinical isolate infected in golden hamster BHK21 cells assessed as protection against virus-induced cytopathic effect after 3 to 4 days by MTT assay; format: functional, organism-based; conditions: BHK-21; summary of the method: as §2
Human orthopneumovirus = assay: Antiviral activity against Human respiratory syncytial virus A2 ATCC VR 1540 infected in African green monkey Vero 76 cells assessed as protection against virus-induced cytopathic effect after 5 days by crystal violet staining-based plaque reduction assay; format: functional, organism-based; conditions: ATCC VR 1540, Vero 76, 120 h
[10] = Cytotoxicity against human MT4 cells assessed as decrease in cell viability after 96 hrs by MTT assay; format: cell-based
Summary of the method: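 Exponentially growing MT-4 cells seeded at 1×10^5 cells/mL in RPMI-1640 with 10% FBS and incubated with serial compound dilutions at 37 °C, 5% CO2. Viability read by MTT after 96 h. CC50 by linear regression versus untreated controls.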

[11] = Cytotoxicity against golden hamster BHK21 cells assessed as decrease in cell viability after 72 hrs by MTT assay; format: cell-based, Mesocricetus auratus, BHK-21; summary of the method: as §1
dengue virus type 2 = assay: Antiviral activity against Dengue virus type 2 clinical isolate infected in golden hamster BHK21 cells assessed as protection against virus-induced cytopathic effect after 3 to 4 days by MTT assay; format: functional, organism-based; conditions: BHK-21; summary of the method: as §2
[12] = Cytotoxicity against African green monkey Vero 76 cells assessed as decrease in cell viability after 5 days by MTT assay; format: cell-based; conditions: chlorocebus sabaeus
[13] = tested on: Mammalian orthoreovirus 1; assay: Antiviral activity against Reovirus 1 infected in golden hamster BHK21 cells assessed as protection against virus-induced cytopathic effect after 3 to 4 days by MTT assay; format: functional, organism-based; conditions: Mammalian orthoreovirus 1, BHK-21; summary of the method: as §2
[14] = Selectivity index, ratio of CC50 for African green monkey Vero 76 cells to EC50 for Human coxsackievirus B5 Faulkner; format: toxicity; conditions: read-out: Ratio CC50/EC50
Summary of the method: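 Selectivity index calculated as Vero 76 CC50 (MTT) divided by CVB-5 plaque-reduction EC50.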

Yellow fever virus [15] = assay: as §3, with “effect at 90 uM pretreated for 2 hrs followed by viral infection and measured” for “effect”, “24” for “3”, “36 hrs post infection” for “4 days”; format: functional, organism-based
Summary of the method: (§4)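 Confluent BHK-21 monolayers inoculated at room temperature with YFV 17-D at 1 PFU/cell, adsorbed 60 min and washed. Compound at 20 µM (test) or 90 µM (6-azauridine reference) added 2 h before infection, during the 2 h infection, or in 2-h windows from 0 to 10 h p.i. Wells washed, refed until 10 h, CPE scored at 24–36 h p.i. Cells frozen and titred by plaque assay.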

[16] = Selectivity index, ratio of CC50 for bovine MDBK cells to EC50 for Bovine viral diarrhea virus NADL ATCC VR 534; format: toxicity; conditions: cattle, read-out: Ratio CC50/EC50
Summary of the method: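 Selectivity index calculated as MDBK CC50 divided by BVDV EC50, both by MTT.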

Yellow fever virus [17] = conditions: Yellow fever virus 17D; vaccine (Stamaril Pasteur J07B01); at 20 µM
Yellow fever virus [18] = assay: as §3, with “effect at 20 uM pretreated for 2 hrs followed by viral infection and measured” for “effect”, “24” for “3”, “36 hrs post infection” for “4 days”; format: functional, organism-based; summary of the method: as §4

Compound	CC50 at 72 h [1] [µM]	EC50 [2] [µM]	EC50 [3] [µM]	Ratio EC50 (Yellow fever virus [4])	EC50 (Human alphaherpesvirus 1) [µM]	selectivity ratio [5]	EC50 (Yellow fever virus [6]) [µM]	EC50 (Enterovirus C) [µM]	EC50 [7] [µM]	EC50 [8] [µM]	EC50 (Vaccinia virus) [µM]	CC50 [9] [µM]	EC50 (West Nile virus) [µM]	EC50 (Human orthopneumovirus) [µM]	CC50 at 96 h [10] [µM]	CC50 at 72 h [11] [µM]	EC50 (dengue virus type 2) [µM]	CC50 at 120 h [12] [µM]	EC50 [13] [µM]	selectivity ratio [14]	other results
Cc1ccc(C2CC(c3ccc(Oc4ccccc4)cc3)=NN2c2ccc(S(N)(=O)=O)cc2)cc1 (stereo unspecified)	21	> 21	> 86	10	> 86	5	1.8	> 86	> 7.2	> 86	> 86	86	> 9	> 20	7.2	8 to 9	> 9	20	> 8		
NS(=O)(=O)c1ccc(N2N=C(c3ccc(Oc4ccccc4)cc3)CC2c2ccccc2)cc1 (stereo unspecified)	5	> 5	> 85	10	> 85	6.2	2.1	> 85	13	3.5	> 85	85	> 13	> 35	42	11 to 13	> 13	35	> 11	24.3	
O=c1cnn([C@@H]2O[C@H](CO)[C@@H](O)[C@H]2O)c(=O)[nH]1 [6-AZAURIDINE]						> 5	20					16		40		> 100			18		Activity (Yellow fever virus [15]): Active
NS(=O)(=O)c1ccc(N2N=C(c3ccc(OCc4ccccc4)cc3)CC2c2ccccc2F)cc1 (stereo unspecified)	> 100	52	> 100	10	> 100	50	1.8	> 100	> 39	> 100	> 100	> 100	> 90	> 100	39	90 to 92	> 90		> 92		selectivity ratio [16]: > 1.9; inhibition (Yellow fever virus [17]): Active; inhibition (Yellow fever virus [18]): Active
NS(=O)(=O)c1ccc(N2N=C(c3ccc(OCc4ccccc4)cc3)CC2c2cccc(F)c2)cc1 (stereo unspecified)	15	10	> 90	10	> 90	5.5	2	> 90	> 65	8.5	> 90	90	> 11	> 25	65	9 to 11	> 11	25	> 9	10.6	selectivity ratio [16]: 1.5
Cc1ccccc1C1CC(c2ccc(Oc3ccccc3)cc2)=NN1c1ccc(S(N)(=O)=O)cc1 (stereo unspecified)	16	> 16	> 90	10	> 90	3.6	2.2	> 90	13	> 90	> 90	90	> 8	> 14	36	7 to 8	> 8	14	> 7		
Cc1cccc(C2CC(c3ccc(Oc4ccccc4)cc3)=NN2c2ccc(S(N)(=O)=O)cc2)c1 (stereo unspecified)	6	> 6	> 81	10	> 81	5	1.8	> 81	> 35	> 81	> 81	81	> 9	> 14	35	8 to 9	> 9	14	> 8		
Cc1ccc(C2CC(c3ccc(OCc4ccccc4)cc3)=NN2c2ccc(S(N)(=O)=O)cc2)cc1 (stereo unspecified)	80	2.5	> 100	10	> 100	20	1.8	> 100	> 35	13	> 100	100	> 36	> 100	35	32 to 36	> 36		> 32	7.7	selectivity ratio [16]: 32
NS(=O)(=O)c1ccc(N2N=C(c3ccc(OCc4ccccc4)cc3)CC2c2ccccc2)cc1 (stereo unspecified)	72	> 72	> 100	10	> 100	36.4	2.2	> 100	> 100	> 100	> 100	> 100	> 80	> 100	> 100	80 to 84	> 80		> 84		inhibition (Yellow fever virus [17]): Active; inhibition (Yellow fever virus [18]): Active
